{"data": "Assay results of several laboratories", "target": "Protein kinase C delta type (PRKCD, Homo sapiens, UniProt Q05655)", "note": "Compare with care: the assays were run in different laboratories."}
{"SMILES": "CC1=C(C#N)C(c2ccc3c(c2)c(NC(=O)c2ccccc2C)nn3C)C(C#N)=C(C)N1", "observed": "cell-free assay", "technique": "competition with immobilised ligand", "concentration": "1 µM", "measurement": "remaining binding", "result": "100%"}
{"SMILES": "COc1cc2ncnc(Nc3ccc(Oc4ccccc4)c(C)c3C)c2cc1OC", "observed": "enzyme activity", "action": "inhibitor", "concentration": "1 µM", "measurement": "inhibition", "result": "23%"}
{"SMILES": "CO[C@@H](C)c1c(Nc2ccc([C@@H](N(C)C(=O)C3CCS(=O)(=O)CC3)C(F)(F)F)cc2)cnc2cc(Cl)nn12", "observed": "cell-free assay", "technique": "competition with immobilised ligand", "concentration": "1 µM", "measurement": "remaining binding", "result": "90%"}
{"SMILES": "Cn1cnc(Br)c1C1=CN(c2ncnc3[nH]cnc23)CCS1", "observed": "enzyme activity", "action": "inhibitor", "technique": "radiometric", "concentration": "2 µM", "measurement": "inhibition", "result": "93.4%"}
{"SMILES": "Cc1cnc(NC2CCOCC2)nc1-n1cnc(C(=O)NC(CN)c2cc(F)cc(Cl)c2)c1 (stereo not shown)", "observed": "enzyme activity", "action": "inhibitor", "technique": "radiometric", "concentration": "1 µM", "measurement": "remaining activity", "result": "59%"}
{"SMILES": "CC/C(=N\\NC(=O)NCc1cccc(O)c1)c1ccc(O)c(C)c1O", "observed": "enzyme activity", "action": "inhibitor", "concentration": "0.1 µM", "measurement": "inhibition", "result": "24.6%"}
{"SMILES": "CC(C)(O)[C@H]1CC[C@H](Nc2ccc3ncc(-c4cccc(C(F)(F)F)c4)n3n2)CC1", "observed": "enzyme activity", "action": "inhibitor", "concentration": "1 µM", "measurement": "remaining activity", "result": "84.2%"}
{"SMILES": "CNC(=O)c1cc(Oc2ccc(NC(=O)Nc3ccc(Cl)c(C(F)(F)F)c3)cc2)ccn1", "observed": "enzyme activity", "action": "inhibitor", "concentration": "10 µM", "measurement": "inhibition", "result": "-6%"}
{"SMILES": "FC(F)(F)c1ccc2c(c1)nc(-c1cccnc1)n2C1CC1", "observed": "cell-free assay", "technique": "competition with immobilised ligand", "concentration": "1 µM", "measurement": "remaining binding", "result": "100%"}
{"SMILES": "C[C@@H](N)[C@H]1CC[C@H](C(=O)Nc2ccncc2)CC1", "observed": "enzyme activity", "action": "inhibitor", "technique": "TR-FRET", "concentration": "10 µM", "measurement": "inhibition", "result": "82.5%"}
{"SMILES": "CC(=O)C1=C(C)N(c2cccc(C(F)(F)F)c2)C(=O)N[C@@H]1c1ccc(C#N)nc1", "observed": "cell-free assay", "technique": "competition with immobilised ligand", "concentration": "1 µM", "measurement": "remaining binding", "result": "100%"}
{"SMILES": "O=C1Nc2ccc(Cl)cc2C1=Cc1cc(Cl)c(O)c(Cl)c1", "observed": "cell-free assay", "concentration": "0.5 µM", "measurement": "remaining signal", "result": "86.7%"}
{"SMILES": "Cc1ccc(NC(=O)c2ccc(C)c(C(F)(F)F)c2)cc1C#Cc1nn(C2CCC(O)CC2)c2ncnc(N)c12 (stereo not shown)", "observed": "cell-free assay", "concentration": "10 µM", "measurement": "remaining signal", "result": "96%"}
{"SMILES": "CCCS(=O)(=O)Nc1ccc(F)c(C(=O)c2c[nH]c3ncc(-c4ccc(Cl)cc4)cc23)c1F", "observed": "enzyme activity", "action": "inhibitor", "concentration": "1 µM", "measurement": "inhibition", "result": "< 20%"}
{"SMILES": "CCCOc1ccc(OC)c(F)c1C(=O)c1ccc(C(=O)N[C@@H]2CNC[C@H]2NC(=O)c2ccc3[nH]ncc3c2)cc1", "observed": "enzyme activity", "action": "inhibitor", "concentration": "0.75 µM", "measurement": "remaining activity", "result": "68%"}
{"SMILES": "N#CCCc1ccc2c(c1)-c1[nH]c3ccc([N+](=O)[O-])cc3c1CC(=O)N2", "observed": "cell-free assay", "concentration": "0.5 µM", "measurement": "remaining signal", "result": "74.9%"}
{"SMILES": "Cc1cc(NC(=O)c2cccc3cc(-c4cccc5[nH]nc(N)c45)ccc23)ccc1F", "observed": "enzyme activity", "action": "inhibitor", "concentration": "0.1 µM", "measurement": "activity vs control", "result": "108%"}
{"SMILES": "COCCOc1nc(-c2ccc(Cl)nc2)nc2c1CN(C(=O)c1ncn3ccccc13)CC2", "observed": "cell-free assay", "technique": "competition with immobilised ligand", "concentration": "0.1 µM", "measurement": "remaining binding", "result": "100%"}
{"SMILES": "Cn1c2ccccc2c2c3c(c4c5ccccc5n(CCC#N)c4c21)CNC3=O", "observed": "cell-free assay", "concentration": "0.5 µM", "measurement": "remaining signal", "result": "41.9%"}
{"SMILES": "C[C@@]1(Cc2ccc(C#N)cc2)C(=O)N(c2cc(Cl)cc(Cl)c2)c2ncc(C(=O)NC3(c4nc(C5CCC5)no4)CC3)n21", "observed": "cell-free assay", "technique": "competition with immobilised ligand", "concentration": "1 µM", "measurement": "remaining binding", "result": "100%"}
{"SMILES": "CC(C)(C)c1nc2c(s1)c1nc(N)ncc1c1ccc(NS(=O)(=O)c3c(F)cccc3F)c(F)c12", "observed": "enzyme activity", "action": "inhibitor", "technique": "radiometric", "concentration": "1 µM", "measurement": "remaining activity", "result": "100%"}
{"SMILES": "Nc1c(C(=O)NCc2ccc(C(=O)NCCCC3CCCCC3)cc2)cnn1-c1ccccc1", "observed": "cell-free assay", "technique": "competition with immobilised ligand", "concentration": "0.1 µM", "measurement": "remaining binding", "result": "88%"}
{"SMILES": "O=C(Nc1cnn(-c2csc(C(=O)NC3COC3)c2)c1)Nc1ccccc1Cl", "observed": "enzyme activity", "action": "inhibitor", "concentration": "5 µM", "measurement": "remaining activity", "result": "112%"}
{"SMILES": "c1ccc(N2CCN(Cc3nc4ccccc4[nH]3)CC2)nc1", "observed": "cell-free assay", "technique": "competition with immobilised ligand", "concentration": "1 µM", "measurement": "remaining binding", "result": "100%"}
{"SMILES": "Cn1cncc1C1=CN(c2ncnc3[nH]cnc23)CCS1", "observed": "enzyme activity", "action": "inhibitor", "technique": "radiometric", "concentration": "50 nM", "measurement": "inhibition", "result": "12.6%"}
